Test results published in ChEMBL document CHEMBL1153726, “Synthesis and anticancer activity of sclerophytin-inspired hydroisobenzofurans” (Bioorg Med Chem Lett, 2009).

Key:
Type in all cases: functional
HCT-116 = test: Growth inhibition of human HCT116 cells at 1 uM after 96 hrs by MTT assay; parameters: scale not given: the % may be the effect or the level left
ACHN [1] = test: Growth inhibition of human ACHN cells at 10 uM after 96 hrs by MTT assay; parameters: scale not given: the % may be the effect or the level left
IGROV-1 = test: Growth inhibition of human IGROV1 cells at 1 nM after 96 hrs by MTT assay; parameters: scale not given: the % may be the effect or the level left
SK-MEL-5 [2] = test: Growth inhibition of human SK-MEL-5 cells at 1 uM after 96 hrs by MTT assay; parameters: scale not given: the % may be the effect or the level left
MDA-MB-435 = test: Growth inhibition of human MDA-MB-435 cells at 10 nM after 96 hrs by MTT assay; parameters: scale not given: the % may be the effect or the level left
NCI/ADR-RES [3] = test: Growth inhibition of human NCI/ADR-RES cells at 100 nM after 96 hrs by MTT assay; parameters: scale not given: the % may be the effect or the level left
LOX IMVI [4] = test: Growth inhibition of human LOXIMVI cells after 96 hrs by MTT assay
How it was run: (§1)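 Run in the NCI 60 human tumour cell line panel as a five-dose assay. GI50 and LC50 were reported for each cell line.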

EKVX [5] = test: Growth inhibition of human EKVX cells after 96 hrs by MTT assay; how it was run: as §1
SR = test: Growth inhibition of human SR cells after 96 hrs by MTT assay
How it was run: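 Tested in the NCI 60-cell-line panel in five-dose format; GI50 and LC50 values reported for each cell line.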

UACC-257 = test: Growth inhibition of human UACC257 cells at 1 uM after 96 hrs by MTT assay; parameters: scale not given: the % may be the effect or the level left
SF-295 [6] = test: Growth inhibition of human SF295 cells at 1 uM after 96 hrs by MTT assay; parameters: scale not given: the % may be the effect or the level left
HL-60(TB) = test: Growth inhibition of human HL-60(TB) cells at 100 nM after 96 hrs by MTT assay; parameters: scale not given: the % may be the effect or the level left
EKVX [7] = test: Growth inhibition of human EKVX cells at 1 uM after 96 hrs by MTT assay; parameters: scale not given: the % may be the effect or the level left
MCF7 [8] = test: Growth inhibition of human MCF7 cells after 96 hrs by MTT assay; conditions: MCF7, 96 h; how it was run: as §1
ACHN [9] = test: Growth inhibition of human ACHN cells at 10 nM after 96 hrs by MTT assay; parameters: scale not given: the % may be the effect or the level left
MDA-MB-468 = test: Growth inhibition of human MDA-MB-468 cells at 10 uM after 96 hrs by MTT assay; parameters: scale not given: the % may be the effect or the level left
[10] = Growth inhibition of human RPMI8266 cells at 1 uM after 96 hrs by MTT assay; parameters: scale not given: the % may be the effect or the level left
NCI/ADR-RES [11] = test: Growth inhibition of human NCI/ADR-RES cells at 1 nM after 96 hrs by MTT assay; parameters: scale not given: the % may be the effect or the level left
A549 [12] = test: Growth inhibition of human A549 cells after 96 hrs by MTT assay; conditions: A549, 96 h
U-251 = test: Growth inhibition of human U251 cells at 1 nM after 96 hrs by MTT assay; parameters: scale not given: the % may be the effect or the level left
COLO 205 = test: Growth inhibition of human COLO205 cells at 1 nM after 96 hrs by MTT assay; parameters: scale not given: the % may be the effect or the level left
NCI-H322M = test: Growth inhibition of human NCI-H322M cells at 10 uM after 96 hrs by MTT assay; parameters: scale not given: the % may be the effect or the level left
SF-295 [13] = test: Growth inhibition of human SF295 cells at 100 nM after 96 hrs by MTT assay; parameters: scale not given: the % may be the effect or the level left
HOP-62 = test: Growth inhibition of human HOP62 cells at 1 nM after 96 hrs by MTT assay; parameters: scale not given: the % may be the effect or the level left
A549 [14] = test: Growth inhibition of human A549 cells at 1 nM after 96 hrs by MTT assay; parameters: scale not given: the % may be the effect or the level left
NCI-H460 = test: Growth inhibition of human NCI-H460 cells after 96 hrs by MTT assay; conditions: NCI-H460, 96 h; how it was run: as §1
M14 [15] = test: Growth inhibition of human M14 cells after 96 hrs by MTT assay; conditions: M14, 96 h; how it was run: as §1
SK-MEL-2 = test: Growth inhibition of human SK-MEL-2 cells at 1 uM after 96 hrs by MTT assay; parameters: scale not given: the % may be the effect or the level left
MCF7 [16] = test: Growth inhibition of human MCF7 cells at 100 nM after 96 hrs by MTT assay; parameters: scale not given: the % may be the effect or the level left
M14 [17] = test: Growth inhibition of human M14 cells at 10 uM after 96 hrs by MTT assay; parameters: scale not given: the % may be the effect or the level left
BT-549 [18] = test: Growth inhibition of human BT549 cells at 1 nM after 96 hrs by MTT assay; parameters: scale not given: the % may be the effect or the level left
UACC-62 = test: Growth inhibition of human UACC62 cells at 1 uM after 96 hrs by MTT assay; parameters: scale not given: the % may be the effect or the level left
NCI/ADR-RES [19] = test: Growth inhibition of human NCI/ADR-RES cells at 10 uM after 96 hrs by MTT assay; parameters: scale not given: the % may be the effect or the level left
SNB-19 = test: Growth inhibition of human SNB19 cells at 1 uM after 96 hrs by MTT assay; parameters: scale not given: the % may be the effect or the level left
[20] = Growth inhibition of human Hs 578T cells after 96 hrs by MTT assay; how it was run: as §1
OVCAR-4 = test: Growth inhibition of human OVCAR4 cells at 10 nM after 96 hrs by MTT assay; parameters: scale not given: the % may be the effect or the level left
BT-549 [21] = test: Growth inhibition of human BT549 cells at 100 nM after 96 hrs by MTT assay; parameters: scale not given: the % may be the effect or the level left
SK-MEL-5 [22] = test: Growth inhibition of human SK-MEL-5 cells at 100 nM after 96 hrs by MTT assay; parameters: scale not given: the % may be the effect or the level left
LOX IMVI [23] = test: Growth inhibition of human LOXIMVI cells at 1 nM after 96 hrs by MTT assay; parameters: scale not given: the % may be the effect or the level left
SW-620 = test: Growth inhibition of human SW620 cells at 10 uM after 96 hrs by MTT assay; parameters: scale not given: the % may be the effect or the level left
[24] = read-out: LC50 (the source's name)
[25] = read-out: Log10GI50 (converted)
[26] = read-out: Log10LC50 (converted)

Q: For `C=C(C)[C@H]1CC=C(C)C2=CO[C@@H](c3ccccc3F)[C@@H]21`, which Activity (HCT-116) is on record?
A: 15%

Q: And the Activity (ACHN [1])?
A: 93.56%

Q: What about the Activity (IGROV-1) of the same compound?
A: 91%

Q: What about the Activity (SK-MEL-5 [2]) of the same compound?
A: 21%

Q: What about the Activity (MDA-MB-435) of the same compound?
A: 83%

Q: What about the Activity (NCI/ADR-RES [3]) of the same compound?
A: 82%

Q: And the GI50 (LOX IMVI [4]; read-out: GI50)?
A: 4.3 µM

Q: What about the CC50 (LOX IMVI [4]; [24]) of the same compound?
A: 55.4 µM

Q: What about the GI50 (LOX IMVI [4]; [25]) of the same compound?
A: 4.27 µM

Q: And the CC50 (LOX IMVI [4]; [26])?
A: 55 µM

Q: And the TGI (LOX IMVI [4]; read-out: Log10TGI (converted))?
A: 20 µM

Q: And the TGI (LOX IMVI [4]; read-out: TGI)?
A: 19.8 µM

Q: What about the GI50 (EKVX [5]; read-out: GI50) of the same compound?
A: 3.37 µM

Q: What about the CC50 (EKVX [5]; [24]) of the same compound?
A: 80.3 µM

Q: What about the GI50 (EKVX [5]; [25]) of the same compound?
A: 3.39 µM

Q: And the CC50 (EKVX [5]; [26])?
A: 79.4 µM

Q: What about the TGI (EKVX [5]; read-out: Log10TGI (converted)) of the same compound?
A: 19.5 µM

Q: And the TGI (EKVX [5]; read-out: TGI)?
A: 19.4 µM

Q: What about the GI50 (SR; read-out: GI50) of the same compound?
A: 0.798 µM

Q: And the CC50 (SR; [24])?
A: 23.9 µM

Q: What about the GI50 (SR; [25]) of the same compound?
A: 0.794 µM

Q: And the CC50 (SR; [26])?
A: 24 µM

Q: What about the TGI (SR; read-out: Log10TGI (converted)) of the same compound?
A: 3.72 µM

Q: What about the TGI (SR; read-out: TGI) of the same compound?
A: 3.67 µM

Q: What about the Activity (UACC-257) of the same compound?
A: 44%

Q: What about the Activity (SF-295 [6]) of the same compound?
A: 30%

Q: And the Activity (HL-60(TB))?
A: 92%

Q: What about the Activity (EKVX [7]) of the same compound?
A: 23%

Q: And the GI50 (MCF7 [8]; read-out: GI50)?
A: 3.77 µM

Q: And the CC50 (MCF7 [8]; [24])?
A: 63.9 µM

Q: What about the GI50 (MCF7 [8]; [25]) of the same compound?
A: 3.8 µM

Q: And the CC50 (MCF7 [8]; [26])?
A: 64.6 µM

Q: And the TGI (MCF7 [8]; read-out: Log10TGI (converted))?
A: 18.6 µM

Q: What about the TGI (MCF7 [8]; read-out: TGI) of the same compound?
A: 18.8 µM

Q: What about the Activity (ACHN [9]) of the same compound?
A: 96%

Q: And the Activity (MDA-MB-468)?
A: 102.71%

Q: What about the Activity [10] of the same compound?
A: -52%

Q: And the Activity (NCI/ADR-RES [11])?
A: 105%

Q: What about the GI50 (A549 [12]; read-out: GI50) of the same compound?
A: 6.17 µM

Q: And the CC50 (A549 [12]; [24])?
A: > 100 µM

Q: And the GI50 (A549 [12]; [25])?
A: 6.17 µM

Q: What about the CC50 (A549 [12]; [26]) of the same compound?
A: > 100 µM

Q: And the TGI (A549 [12]; read-out: Log10TGI (converted))?
A: 30.2 µM

Q: What about the TGI (A549 [12]; read-out: TGI) of the same compound?
A: 30.1 µM

Q: What about the Activity (U-251) of the same compound?
A: 98%

Q: And the Activity (COLO 205)?
A: 101%

Q: What about the Activity (NCI-H322M) of the same compound?
A: 120.7%

Q: What about the Activity (SF-295 [13]) of the same compound?
A: 88%

Q: And the Activity (HOP-62)?
A: 95%

Q: What about the Activity (A549 [14]) of the same compound?
A: 93%

Q: And the GI50 (NCI-H460; read-out: GI50)?
A: 4.24 µM

Q: What about the CC50 (NCI-H460; [24]) of the same compound?
A: 43.4 µM

Q: What about the GI50 (NCI-H460; [25]) of the same compound?
A: 4.27 µM

Q: What about the CC50 (NCI-H460; [26]) of the same compound?
A: 43.7 µM

Q: And the TGI (NCI-H460; read-out: Log10TGI (converted))?
A: 17.4 µM

Q: And the TGI (NCI-H460; read-out: TGI)?
A: 17.5 µM

Q: What about the GI50 (M14 [15]; read-out: GI50) of the same compound?
A: 6.51 µM

Q: What about the CC50 (M14 [15]; [24]) of the same compound?
A: 45.6 µM

Q: And the GI50 (M14 [15]; [25])?
A: 6.46 µM

Q: And the CC50 (M14 [15]; [26])?
A: 45.7 µM

Q: And the TGI (M14 [15]; read-out: Log10TGI (converted))?
A: 20 µM

Q: And the TGI (M14 [15]; read-out: TGI)?
A: 20.2 µM

Q: What about the Activity (SK-MEL-2) of the same compound?
A: 31%

Q: And the Activity (MCF7 [16])?
A: 83%

Q: And the Activity (M14 [17])?
A: 102.54%

Q: And the Activity (BT-549 [18])?
A: 97%

Q: And the Activity (UACC-62)?
A: 29%

Q: And the Activity (NCI/ADR-RES [19])?
A: 108.3%

Q: What about the Activity (SNB-19) of the same compound?
A: 54%

Q: What about the GI50 ([20]; read-out: GI50) of the same compound?
A: 2.72 µM

Q: And the CC50 [20, 24]?
A: > 100 µM

Q: What about the GI50 [20, 25] of the same compound?
A: 2.69 µM

Q: And the CC50 [20, 26]?
A: > 100 µM

Q: And the TGI ([20]; read-out: Log10TGI (converted))?
A: 24.5 µM

Q: What about the TGI ([20]; read-out: TGI) of the same compound?
A: 24.8 µM

Q: What about the Activity (OVCAR-4) of the same compound?
A: 86%

Q: What about the Activity (BT-549 [21]) of the same compound?
A: 67%

Q: And the Activity (SK-MEL-5 [22])?
A: 69%

Q: And the Activity (LOX IMVI [23])?
A: 97%

Q: And the Activity (SW-620)?
A: 101.12%
